In the library only some 7.4% were active in any assay of this set; here they are far more common.
M1 ag = activates the M1 muscarinic receptor; B-score at 10 µM; actives 3% (n = 64,000); CHO-M1 cells, Fluo-4 calcium fluorescence, agonist mode; hits give high values;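 active means fluorescence rise, raw or as B-score row- and column-corrected plate score, outside the 99.7% band of its plate's samples, either direction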
S1P1 ag pot = S1P1 (human) agonism or agonism potentiation | P21453 | S1P1 CRE-bla cells, forskolin, beta-lactamase FRET, potentiator mode; S1P1 agonist co-added at EC20, 2 nM; 100% = saturating reference agonist, 0% = basal | activation, % at 9.5 µM | actives 0.57% (n = 56,000);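 active means activation above a cutoff set at the mean activation of all tested compounds plus 3 SD, cut at about 54% in these data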;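 further: forskolin at 4 µM as EC80 and the EC20 agonist is SEW2871; 100% = SEW2871 at its EC100 plus forskolin at EC80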
M1 antag = blocks the rat M1 muscarinic receptor response to acetylcholine. CHO-M1 cells, Fluo-4 calcium, ACh EC80 antagonist mode; hits give low values. B-score at 10 µM. actives 3.4% (n = 64,000);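 active means calcium fluorescence response, raw or row-and-column corrected B-score, differing from the plate sample mean either way at a set confidence level, mostly lower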
JNK3 inh = JNK3 (human) kinase inhibition; inhibition, % at 8 µM; actives 0.61% (n = 60,000); purified JNK3 kinase activity, HTS; P53779; in the data active means inhibition above about 17%;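 further: 0% = DMSO and 100% = reference inhibitor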
Target sequence (P53779 whole entry, looked up): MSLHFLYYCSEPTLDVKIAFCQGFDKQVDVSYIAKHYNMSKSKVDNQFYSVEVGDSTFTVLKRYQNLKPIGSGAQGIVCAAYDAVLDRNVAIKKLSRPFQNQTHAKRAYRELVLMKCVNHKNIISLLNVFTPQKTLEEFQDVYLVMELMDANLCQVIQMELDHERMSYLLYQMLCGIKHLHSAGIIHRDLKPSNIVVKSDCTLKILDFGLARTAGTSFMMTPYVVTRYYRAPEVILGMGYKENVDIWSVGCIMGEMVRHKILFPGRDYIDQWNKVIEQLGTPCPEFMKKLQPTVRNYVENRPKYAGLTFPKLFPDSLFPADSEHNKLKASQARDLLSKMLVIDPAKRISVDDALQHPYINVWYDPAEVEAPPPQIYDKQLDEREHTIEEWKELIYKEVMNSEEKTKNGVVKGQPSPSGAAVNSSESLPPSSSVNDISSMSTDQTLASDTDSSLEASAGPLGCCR
S1P3 agonist = S1P3 (human) receptor agonism | activation, % at 4.5 µM | S1P3 NFAT-BLA reporter cells, FRET ratio; relative to 1 µM S1P, basal subtracted | Q99500 | actives 0.1% (n = 60,000);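 active means activation above the screen-wide mean plus 3 SD, cut at about 4.5% in these data, passing the limit was not always enough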
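Material: Human S1P3 NFAT-BLA reporter CHO cells | Incubation: Overnight plating, 4 h compound 37 °C, 2 h substrate RT | Signal: FRET β-lactamase substrate fluorescence, excitation 405 nm, 460/535 nm emission ratio, background-subtracted | Compound: 4.5 µM final, single dose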
Jurkat tox 60K = cytotoxicity toward Jurkat cells; inhibition, % at 4 µM; Jurkat E6.1 viability, ATP luminescence, 48 h; actives 1.2% (n = 56,000);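 active means inhibition above the mean inhibition of all tested compounds plus 3 SD, cut at about 28% in these data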
M1 agonist conf = rat M1 muscarinic agonism, confirmation | shares compounds with M1 ag | CHO-M1 cells, Fluo-4 calcium fluorescence, agonist mode; actives lie on both sides | fluorescence change (max-min) at 10 µM | actives 19% (n = 1,700);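 active means fluorescence change differs from the solvent-only DMSO control mean at a set confidence level in both duplicate runs; inconclusive means differs from solvent-only control mean in just one of two runs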;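 further: an EC20 dose of acetylcholine follows compound addition during the same imaging run; raw fluorescence intensity difference in instrument units with no normalization to controls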
M4 ag counter = rat M4 muscarinic agonism, M1 counter-screen | shares compounds with M1 ag | CHO M4/Gqi5 cells, Fluo-4 calcium fluorescence, agonist mode; actives lie on both sides | fluorescence change (max-min) at 10 µM | actives 9% (n = 1,700) | AID 1741;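 active means fluorescence change differing from the plate's solvent-only control wells at 99.7% confidence in both duplicates, whether higher or lower; inconclusive means differs from solvent controls in only one of two duplicates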
Starred values were filed as active, the others as inactive.

How did CCOC(=O)N1CCC(NCCNC(=O)c2ccccc2Cl)CC1 do in these assays?
M1 ag: 24.9*; S1P1 ag pot: 1.6; M1 antag: -9.07*; JNK3 inh: -6.8; S1P3 agonist: 0.0; Jurkat tox 60K: 5.8; M1 agonist conf: 267*; M4 ag counter: inconclusive

Results for Cn1c(=O)c2c(nc(N3CCCCC3)n2CCSc2nc3ccccc3o2)n(C)c1=O ?
M1 ag: -0.755; S1P1 ag pot: -0.3; M1 antag: -0.924; JNK3 inh: -5.4; S1P3 agonist: 0.6; Jurkat tox 60K: 5.0

How did N#Cc1nc(-c2ccc(OCc3ccccc3)cc2)oc1NCc1ccco1 do in these assays?
M1 ag: 0.0153; S1P1 ag pot: -15.9; M1 antag: -0.043; JNK3 inh: 3.2; S1P3 agonist: 0.0; Jurkat tox 60K: -5.8

What do the screens show for `COCCNC(=O)COc1cc(=O)n(C)c2ccccc12`?
M1 ag: 0.186; S1P1 ag pot: -11.5; M1 antag: -0.722; JNK3 inh: -1.6; S1P3 agonist: -1.0; Jurkat tox 60K: 8.7

Results for O=C(CSCc1nc2ccccc2[nH]1)N1CCN(c2cccc(Cl)c2)CC1 ?
M1 ag: 7.96*; S1P1 ag pot: 7.3; M1 antag: -1.73; JNK3 inh: -1.4; S1P3 agonist: 0.7; Jurkat tox 60K: 4.9; M1 agonist conf: -21.7; M4 ag counter: -31.7

Results for Cn1c(=O)c2c(SCC(=O)N3CCCc4ccccc43)nc(CC(C)(C)C)nc2n(C)c1=O ?
M1 ag: -0.173; S1P1 ag pot: -8.7; M1 antag: -0.37; JNK3 inh: -12.9; S1P3 agonist: 1.0; Jurkat tox 60K: -12.2

What do the screens show for `CCc1nn(C(C)C(=O)NCCN2CCN(c3cccc(C)c3C)CC2)c(=O)c2cc3occc3n12` (stereo not drawn)?
M1 ag: 3.79*; S1P1 ag pot: 19.0; M1 antag: 0.0304; JNK3 inh: 12.1; S1P3 agonist: -0.5; Jurkat tox 60K: -2.0; M1 agonist conf: inconclusive; M4 ag counter: -74.7

Results for COCCN1C(=O)C(O)=C(C(C)=O)C1c1ccc(OC)c(OC)c1 (stereo not drawn) ?
M1 ag: 0.269; S1P1 ag pot: -12.7; M1 antag: -2.47; JNK3 inh: -0.4; S1P3 agonist: -0.8; Jurkat tox 60K: -1.5

Results for CCOc1cc2[nH]c(=O)n(CC3CCC(C(=O)NC4CCCCC4)CC3)c(=O)c2cc1OCC (stereo not drawn) ?
M1 ag: -0.983; S1P1 ag pot: -14.7; M1 antag: 0.344; JNK3 inh: 10.2; S1P3 agonist: -0.1; Jurkat tox 60K: 4.8

What do the screens show for `CCOC(=O)CC(N)c1ccc2c(c1)OCO2` (stereo not drawn)?
M1 ag: 0.107; S1P1 ag pot: -7.1; M1 antag: 0.793; JNK3 inh: -6.0; S1P3 agonist: -0.4; Jurkat tox 60K: 0.3

Results for CCNc1nc(NC(C)C)nc(Oc2ccc(OCCOc3ccc(C)cc3)nn2)n1 ?
M1 ag: -0.172; S1P1 ag pot: -32.5; M1 antag: 0.00838; JNK3 inh: -2.1; S1P3 agonist: -1.6; Jurkat tox 60K: -5.4

Results for N#Cc1nc(COc2ccccc2Cl)oc1N1CCCCCC1 ?
M1 ag: 0.199; S1P1 ag pot: 28.2; M1 antag: 1.01; JNK3 inh: 6.5; S1P3 agonist: -0.9; Jurkat tox 60K: 6.6

How did O=C(CS(=O)(=O)Cc1ccccc1)N1CCc2ccccc21 do in these assays?
M1 ag: 23*; S1P1 ag pot: 4.1; M1 antag: -0.132; JNK3 inh: 2.6; S1P3 agonist: -1.8; Jurkat tox 60K: -5.7; M1 agonist conf: -9.16; M4 ag counter: -29.2

What do the screens show for `CN1CCc2c(sc3c2C(=O)NC(c2ccc(-c4cccc(Cl)c4)o2)N3)C1` (stereo not drawn)?
M1 ag: 14.2*; S1P1 ag pot: -29.4; M1 antag: -1.12; JNK3 inh: 6.9; S1P3 agonist: 0.6; Jurkat tox 60K: -1.6; M1 agonist conf: 13.6; M4 ag counter: -14.1

Results for CC1CCCCN1C(=O)CSCC(=O)Nc1nc(-c2cccs2)cs1 (stereo not drawn) ?
M1 ag: 7.96*; S1P1 ag pot: 4.6; M1 antag: -0.823; JNK3 inh: -9.8; S1P3 agonist: -1.1; Jurkat tox 60K: 5.6; M1 agonist conf: -13.6; M4 ag counter: -54.5

How did O=C(CSc1nnc(Cn2nnc3ccccc32)o1)N(Cc1ccc(F)cc1)c1ccccc1 do in these assays?
M1 ag: 6.18*; S1P1 ag pot: 67.9*; M1 antag: -2.15; JNK3 inh: -6.9; S1P3 agonist: -1.6; Jurkat tox 60K: 97.8*; M1 agonist conf: -33.9*; M4 ag counter: -18

Results for CCCn1c(SCCc2ccccc2)nc2c1c(=O)[nH]c(=O)n2C ?
M1 ag: 4.74*; S1P1 ag pot: -32.5; M1 antag: -0.0873; JNK3 inh: -7.1; S1P3 agonist: 0.0; Jurkat tox 60K: 2.5; M1 agonist conf: inconclusive; M4 ag counter: -59.5

What do the screens show for `COc1ccc(C2(CNC(=O)CCC(=O)O)CCCC2)cc1`?
M1 ag: -0.581; S1P1 ag pot: -1.1; M1 antag: 0.397; JNK3 inh: 8.6; S1P3 agonist: -0.1; Jurkat tox 60K: -2.1

Results for Cc1nn(-c2ccccc2)c(C)c1C(=O)OCC(=O)c1c(N)n(CC(C)C)c(=O)n(C)c1=O ?
M1 ag: 4.06*; S1P1 ag pot: 44.1; M1 antag: -1.19; JNK3 inh: 1.0; S1P3 agonist: -1.3; Jurkat tox 60K: 37.6*; M1 agonist conf: -6.63; M4 ag counter: -53

How did COc1ccc(OC)c(NC(=O)C2C3CC4OC(=O)C2C4C3)c1 (stereo not drawn) do in these assays?
M1 ag: 0.0843; S1P1 ag pot: 27.0; M1 antag: 0.0831; JNK3 inh: -2.0; S1P3 agonist: -1.5; Jurkat tox 60K: -2.4

Results for O=C1COc2ccc(C(=O)CSc3nnc(Cc4cccs4)n3-c3ccccc3)cc2N1 ?
M1 ag: 5.19*; M1 antag: 0.455; M1 agonist conf: 5.31; M4 ag counter: -23.6

Results for C=CCOC(=O)c1[nH]c2c(c1C)C(=O)CC(c1cc(OC)c(OC)c(OC)c1)C2 (stereo not drawn) ?
M1 ag: 3.3*; S1P1 ag pot: 54.8; M1 antag: 0.159; JNK3 inh: -2.8; S1P3 agonist: -2.3; Jurkat tox 60K: 42.8*; M1 agonist conf: -11.6; M4 ag counter: -33.2

Results for O=C(Nc1ccc(S(=O)(=O)N2CCOCC2)cc1)C1COc2ccccc2O1 (stereo not drawn) ?
M1 ag: 8.72*; M1 antag: -0.852; M1 agonist conf: inconclusive; M4 ag counter: -66.2*

What do the screens show for `O=C(Nc1ccc2c(c1)OCO2)C1CCCN(S(=O)(=O)Cc2ccccc2)C1` (stereo not drawn)?
M1 ag: 3.91*; M1 antag: -2.54*; M1 agonist conf: 5.34; M4 ag counter: -23.6
